Screening data as filed in PubChem BioAssay.
Only some compounds are listed: those with a hit (about 1.8% of all), similar ones and a draw of the others.
M5 ag – human M5 muscarinic receptor agonists, primary screen, CHO-K1 cells, Fluo-8 calcium fluorescence. Muscarinic acetylcholine receptor M5 (Homo sapiens), P08912. CHO-K1 hM5 cells; 0% DMSO wells, 100% maximal acetylcholine response. activation, % at 3 µM. actives 0.19% (n = 360,000). AID 624037, 2012;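 active = activation above the run's mean over test compounds plus 3 SD, cut at about 23% in these data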;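 note: signal is peak over basal fluorescence ratio across the kinetic read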
CHRM4 agonist – human M4 muscarinic receptor agonists, primary screen, CHO-K1 cells, Fluo-8 calcium fluorescence | Muscarinic acetylcholine receptor M4 (Homo sapiens), P08173 | CHO-K1 hM4/Gqi5; vehicle 0%, full acetylcholine response 100% | activation, % at 3 µM | actives 0.14% (n = 360,000) | AID 624127, 2012;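 active = activation above the run mean over all test wells plus 3 SD, cut at about 32% in these data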;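 note: peak over basal fluorescence ratio per well then scaled between controls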
Target sequence (P08173 whole entry, looked up): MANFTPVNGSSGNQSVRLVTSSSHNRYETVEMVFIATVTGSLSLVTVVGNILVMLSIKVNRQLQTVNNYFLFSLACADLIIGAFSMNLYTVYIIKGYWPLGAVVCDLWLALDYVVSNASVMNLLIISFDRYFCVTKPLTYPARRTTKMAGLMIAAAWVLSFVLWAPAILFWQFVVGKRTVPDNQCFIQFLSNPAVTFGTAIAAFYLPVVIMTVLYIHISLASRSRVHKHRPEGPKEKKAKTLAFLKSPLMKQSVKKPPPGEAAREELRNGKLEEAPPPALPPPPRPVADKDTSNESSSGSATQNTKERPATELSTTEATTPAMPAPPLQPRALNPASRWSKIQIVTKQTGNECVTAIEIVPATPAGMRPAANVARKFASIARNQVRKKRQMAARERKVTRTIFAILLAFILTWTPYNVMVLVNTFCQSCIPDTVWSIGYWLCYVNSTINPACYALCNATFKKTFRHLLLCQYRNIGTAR
CHRM4 PAM – human M4 muscarinic receptor positive allosteric modulators, primary screen, CHO-K1 cells, Fluo-8 calcium fluorescence | activation, % at 3 µM | CHO-K1 hM4/Gqi5, ACh EC20; 0% = ACh EC20, 100% = maximal ACh | actives 0.4% (n = 360,000) | Muscarinic acetylcholine receptor M4 (Homo sapiens), P08173;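 active = activation above its plate's cutoff, the mean activation of sample wells plus 3 SD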
M5 antag – human M5 muscarinic receptor antagonists, primary screen, CHO cells, Fluo-8 calcium fluorescence; Muscarinic acetylcholine receptor M5 (Homo sapiens), P08912; CHO-hM5 cells, ACh EC80; inhibition, % at 3 µM; actives 0.59% (n = 360,000); AID 624040, 2012;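 active = inhibition above a per-plate cutoff, the mean of that plate's test compounds plus 3 SD, cut at about 27% in these data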
M5 PAM – human M5 muscarinic receptor positive allosteric modulators, primary screen, CHO-K1 cells, Fluo-8 calcium fluorescence | actives 0.3% (n = 360,000) | Muscarinic acetylcholine receptor M5 (Homo sapiens), P08912 | CHO-K1 hM5, ACh EC20 PAM; 0% = ACh EC20, 100% = ACh EC100 | activation, % at 3 µM;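 active = activation above the run cutoff, the mean activation of all test compounds plus 3 SD, cut at about 18% in these data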
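Assay system: CHO-K1 hM5 cells / Incubation: Fluo-8 loading 80 min at 37 °C plus 30 min room temperature / Technique: Fluo-8 calcium dye fluorescence, kinetic read / Repeats: single replicate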
CHRM4 antagonist – human M4 muscarinic receptor antagonists, primary screen, CHO cells, Fluo-8 calcium fluorescence | CHO-hM4 cells, ACh EC80 | inhibition, % at 3 µM | actives 0.73% (n = 360,000) | AID 624125, 2012;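 active = inhibition above its plate's cutoff, the mean inhibition of sample wells plus 3 SD, cut at about 27% in these data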
Hits are given with their value; - = inactive; ! = not confirmed by another sample.

SMILES	M5 ag	CHRM4 agonist	CHRM4 PAM	M5 antag	M5 PAM	CHRM4 antagonist
CCOC(=O)C1=C(COC(=O)c2cc(S(=O)(=O)N3CCOCC3)ccc2F)NC(=O)NC1C (stereo not given)	-	-	-	-	-	-
NC(=Nc1ccccc1)Nc1ccccc1	40.5	124.3	-	-	-	60.2
COc1ccc(NC(=O)CSc2n[nH]c(-c3ccccc3)n2)cc1S(N)(=O)=O	-	-	-	-	-	-
COc1ccc(-c2sc3ccc(N4CCOCC4)cc3c2C#CCCO)cc1	-	-	-	-	-	-
CC(C)CNC(=O)c1ccc(C2SCC(=O)N2Cc2ccccc2)cc1 (stereo not given)	-	-	-	-	-	47
Cc1cc(C)c(NC(=S)NC(NC(=O)c2ccccc2)C(Cl)(Cl)Cl)c(C)c1 (stereo not given)	-	-	-	27	-	-
CCN(CC)CCCNc1nc2cc(OC)c(OC)cc2c2nc(-c3ccccc3)nn12	-	-	17	-	-	-
CCCCC(=O)N1CCN(c2nc3ccc(Cl)cc3s2)CC1	-	-	23	-	-	-
CC1(C)OC(=O)CC1C(=O)NCc1ccccc1 (stereo not given)	-	-	-	-	25.5	-
CCCCn1c(N)c(N(C)C(=O)c2ccc(Br)o2)c(=O)[nH]c1=O	-	-	-	-	-	-
Cc1cc(C)c2c(N)c(C(=O)NN)sc2n1	-	-	-	-	-	-
CCn1c(=NC(=O)C2COc3ccccc3O2)sc2c(OC)ccc(OC)c21 (stereo not given)	-	-	-	-	-	36.4
CC(C)CN(C(=O)CCCOc1ccc(Cl)cc1Cl)c1c(N)n(Cc2ccccc2)c(=O)[nH]c1=O	-	-	-	-	-	-
Cc1cc(C(=O)Nc2ccc(S(=O)(=O)Nc3onc(C)c3C)cc2)c(C)o1	-	-	-	-	-	-
Cc1cc(C)cc(NC(=O)NCc2c(-c3ccccc3)noc2C)c1	-	-	-	-	-	-
Cc1cc(C)c(-c2c(O)c3cccc4c3n(c2=O)CCC4)c(C)c1	-	-	-	-	-	-
CCOC(=O)c1c(NC(=O)CSc2nnc(-c3ccccc3)o2)sc(C(C)=O)c1C	-	-	15.3	-	-	-
Cc1cccc(C(=O)NNS(=O)(=O)c2ccccc2[N+](=O)[O-])c1	-	-	28	-	-	-
CN1CCN(Cc2nc3ccccc3c(=O)n2Cc2nc(-c3ccc4ccccc4c3)cs2)CC1	-	-	21.7!	-	-	-
O=C(/C(=C/O)N=Nc1ccccc1)c1ccc(Cl)cc1	-	-	-	-	19	-
CC12CCC(=O)C=C1CCC1C2C(O)CC2(C)C(c3csc(N)n3)CCC12 (stereo not given)	-	-	-	-	-	-
CCCC(=O)N1CCCC1(C)C(=O)Nc1ccc2c(c1)CCN2C(C)=O (stereo not given)	-	-	-	-	-	-
COc1ccc(-c2nc3c(Br)c(N)c(Br)cc3o2)cc1	-	-	29.1	-	-	26.8
Cc1ccc(NC(=O)Cn2nnc(C(=O)NCc3ccc4c(c3)OCO4)c2N)cc1	-	-	-	-	18	-
COC(=O)C1=C(C)N(CCc2ccc(OC)c(OC)c2)C(=O)C1	-	-	-	-	27.9	-
SMILES	M5 ag	CHRM4 agonist	CHRM4 PAM	M5 antag	M5 PAM	CHRM4 antagonist
CN(C)CC/C=C1/c2cc(F)ccc2CSc2ccc(F)cc21	-	-	-	98.4	-	83.8
CC1=C(C)CS(=O)N(S(=O)(=O)c2ccc(Cl)cc2)C1 (stereo not given)	25	-	-	-	-	48
Cc1nc(-c2cccc(NC(=O)c3ccc(Br)o3)c2)cs1	-	-	-	27	-	-
CCN(CC)CCCNC(=O)c1ccc(S(=O)(=O)Nc2ccc(C)c(C)c2)cc1	-	-	-	-	-	-
CCc1nc2c(OCCn3cccc3)cccn2c1N(C)C(=O)c1ccccc1F	-	-	-	-	-	-
Cn1c(=O)c2[nH]c(CCCCc3nc4ccccc4[nH]3)nc2n(C)c1=O	-	-	-	-	-	-
Cc1ccc(C2NC(=S)NC3=C2C(=O)CCC3)cc1 (stereo not given)	-	-	-	-	-	-
COc1ccc(N/C(N)=N/c2nc(C)cc(C)n2)cc1	-	-	-	-	-	-
C=CC[C@@H](CC(=O)N[C@@H](CO)Cc1ccccc1)C(=O)N[C@H](C)COC(=O)[C@@H](CC=C)Cc1ccc(F)cc1	-	-	26	-	-	-
O=C(CCC(=O)N(CC(=O)NC1CCCC1)c1ccccc1F)Nc1nccs1	-	-	-	-	-	-
CCN1C[C@@H]2[C@@H]3C(=O)N(C)C(=O)[C@@H]3[C@](CC)(C1=O)N2C(=O)c1ccc(C(C)(C)C)cc1	-	-	-	-	-	-
COC(=O)[C@]12CCCCC=C1N(CCc1ccc(OC)c(OC)c1)C(=O)[C@H](CC(=O)NCc1cccc(C(F)(F)F)c1)C2	-	-	-	-	-	-
COc1cc(CNCCc2ccccc2)cc(Cl)c1OCc1ccccc1	-	-	-	-	-	27
COc1cc(C=C2C(=O)OC(C)(C)OC2=O)cc(Cl)c1OCC(=O)Nc1ccccc1	-	-	-	-	-	-
O=C(C(=Cc1ccccc1)CN1CCCCC1)c1ccccc1	-	-	-	-	-	29
CC1(C)CC(=O)c2c(O)cc(OCC(=O)Nc3ccc(S(N)(=O)=O)cc3)cc2O1	-	-	-	-	-	-
O=C(OCc1nnc(-c2ccccc2)o1)C1CC(=O)N(CCc2ccccc2)C1 (stereo not given)	-	-	25	-	-	-
C=CCn1c(SCC(=O)Nc2cccnc2Cl)nnc1-c1ccc(Cl)cc1	-	-	-	28	26	-
CC(C)NC(=O)NC(=O)CSc1ccc(S(=O)(=O)N2CCOCC2)cn1	-	-	21	-	-	-
NC(=NCCc1c[nH]c2ccccc12)NC(=O)c1ccc(F)cc1	-	-	-	-	-	-
Cc1nn(-c2ccccc2)c(C)c1C(=O)OCC(=O)N1c2ccccc2NC(=O)C1(C)C	-	-	-	-	-	33
CN1C(=O)/C(=C/c2coc3ccc(O)cc3c2=O)SC1=S	-	-	-	-	-	-
